Test results taken from ChEMBL document CHEMBL1955787, “Design and synthesis of novel magnolol derivatives as potential antimicrobial and antiproliferative compounds” (Eur J Med Chem, 2012).
Values after ≈ are worked out from the molar mass of the structure shown. Active and inactive are the calls of the source. The calls are words filed in the database; no cut-off is given here.

Experiments:
Staphylococcus aureus [1] = assay: Antibacterial activity against methicillin-resistant Staphylococcus aureus 15187 after 24 hrs by micro dilution method; format: functional; conditions: Staphylococcus aureus, 15187, 24 h
Summary of the method: (§1)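 Broth microdilution in Mueller Hinton broth, two-fold serial dilutions, final 0.25 to 256 µg mL-1. Inoculum from 24 h culture in saline, set to 0.5 McFarland, diluted to a final 5 × 10^6 CFU mL-1. Plates held at 37 °C for 24 h and read by eye. MIC is the lowest concentration with no turbidity.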

Enterococcus [2] = assay: Antibacterial activity against vancomycin-resistant Enterococcus treated for 24 hrs followed by compound treated at 2 to 16 times MIC measured after 24 hrs by micro dilution method; format: functional
Summary of the method: (§2)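 MBC taken from the same 24 h microdilution plates (Mueller Hinton broth, final inoculum 5 × 10^6 CFU mL-1, 37 °C). […] Spots were incubated 24 h and colonies counted. MBC is the lowest concentration giving a 3 log drop from the starting inoculum.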

Staphylococcus aureus [3] = assay: Antibacterial activity against Staphylococcus aureus ATCC 29213 after 24 hrs by micro dilution method; format: functional; conditions: ATCC 29213, 24 h
Summary of the method: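 Broth microdilution in Mueller Hinton broth. Inoculum from a 24 h culture in saline, set to 0.5 McFarland and diluted to a final 5 × 10^6 CFU mL-1. Two-fold serial dilutions, final 0.25–256 µg mL-1. Incubated 37 °C for 24 h and read visually. MIC is the lowest concentration with no turbidity.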

Staphylococcus aureus [4] = assay: Antibacterial activity against Staphylococcus aureus ATCC 29213 treated for 24 hrs followed by compound treated at 2 to 16 times MIC measured after 24 hrs by micro dilution method; format: functional; conditions: ATCC 29213, 24 h
Enterococcus [5] = assay: Antibacterial activity against vancomycin-resistant Enterococcus after 24 hrs by micro dilution method; format: functional; summary of the method: as §1
Staphylococcus aureus [6] = assay: Antibacterial activity against methicillin-resistant Staphylococcus aureus 15187 treated for 24 hrs followed by compound treated at 2 to 16 times MIC measured after 24 hrs by micro dilution method; format: functional; conditions: Staphylococcus aureus, 15187, 24 h; summary of the method: as §2
HL-60 [7] = assay: Antiproliferative activity against human HL60 cells after 48 hrs by sulforhodamine B assay; format: functional, cell-based; conditions: HL-60, 48 h
Summary of the method: (§3)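 Sulforhodamine B assay following NCI guidelines. Log-phase cells seeded at 10^4 cells/well and allowed to attach for 24 h at 37 °C, 5% CO2. Exposed 48 h to 1:10 serial dilutions, four replicate wells per condition. Fixed with 50% cold TCA for 1 h at 4 °C, stained, dye dissolved in tris buffer, OD read at 540 nm. Blank-subtracted growth expressed relative to untreated (100%) and reported as IC50.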

MOLT-4 = assay: Antiproliferative activity against human MOLT4 cells after 48 hrs by sulforhodamine B assay; format: functional, cell-based; conditions: MOLT-4, 48 h; summary of the method: as §3
Aspergillus fumigatus = assay: Antifungal activity against Aspergillus fumigatus LSI-II; format: functional
PC-3 = assay: Antiproliferative activity against human PC3 cells after 48 hrs by sulforhodamine B assay; format: functional, cell-based; conditions: PC-3, 48 h; summary of the method: as §3
Candida albicans = assay: Antifungal activity against Candida albicans ATCC 90028; format: functional
HL-60 [8] = assay: Cell cycle arrest in human HL60 cells assessed as accumulation at sub-G1 phase at 30 uM after 24 hrs using propidium iodide staining by flow cytometry; format: functional
Summary of the method: (§4)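 Cell-cycle (sub-G1) profiling of HL-60 cells at 1 × 10^6 per well, treated 24 h at 1, 10, 30 or 100 µM. Washed in ice-cold PBS, fixed in 70% ethanol at -20 °C for 30 min. Treated with RNase A (0.1 mg/mL) at 37 °C for 30 min, then propidium iodide (50 µg/mL) for 30 min on ice in the dark. Read with doublet discrimination and 488 nm excitation.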

HL-60 [9] = assay: Cell cycle arrest in human HL60 cells assessed as accumulation at sub-G1 phase at 10 uM after 6 hrs using propidium iodide staining by flow cytometry; format: functional
Summary of the method: (§5)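 Time-course sub-G1 analysis of HL-60 cells exposed to 10 µM and sampled at 0, 6, 9, 18 and 24 h. Ethanol fixation, RNase A and propidium iodide staining as for the dose series, then flow cytometric DNA content at 488 nm excitation.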

HL-60 [10] = assay: Cell cycle arrest in human HL60 cells assessed as accumulation at sub-G1 phase after 24 hrs using propidium iodide staining by flow cytometry; format: functional, cell-based; summary of the method: as §4
HL-60 [11] = assay: Cell cycle arrest in human HL60 cells assessed as accumulation at sub-G1 phase at 10 uM after 18 hrs using propidium iodide staining by flow cytometry; format: functional; summary of the method: as §5
HL-60 [12] = assay: Cell cycle arrest in human HL60 cells assessed as accumulation at sub-G1 phase at 100 uM after 24 hrs using propidium iodide staining by flow cytometry; format: functional; summary of the method: as §4
HL-60 [13] = assay: Induction of apoptosis in human HL60 cells assessed as DNA discrete ladder pattern formation at 5 to 30 uM after 24 hrs using ethidium bromide staining by agarose gel electrophoresis analysis; format: functional, cell-based
HL-60 [14] = assay: Cell cycle arrest in human HL60 cells assessed as accumulation at sub-G1 phase at 10 uM after 24 hrs using propidium iodide staining by flow cytometry; format: functional; summary of the method: as §5
HL-60 [15] = assay: Cell cycle arrest in human HL60 cells assessed as accumulation at sub-G1 phase at 1 uM after 24 hrs using propidium iodide staining by flow cytometry; format: functional; summary of the method: as §4
HL-60 [16] = assay: Cell cycle arrest in human HL60 cells assessed as accumulation at sub-G1 phase at 10 uM after 3 hrs using propidium iodide staining by flow cytometry; format: functional
HL-60 [17] = assay: Cell cycle arrest in human HL60 cells assessed as accumulation at sub-G1 phase at 10 uM after 9 hrs using propidium iodide staining by flow cytometry; format: functional; summary of the method: as §5

Row | SMILES | MIC (Staphylococcus aureus [1]) [µg/mL] | MBC (Enterococcus [2]) [µg/mL] | MIC (Staphylococcus aureus [3]) [µg/mL] | MBC (Staphylococcus aureus [4]) [µg/mL] | MIC (Enterococcus [5]) [µg/mL] | MBC (Staphylococcus aureus [6]) [µg/mL] | IC50 (HL-60 [7]) [µM] | IC50 (MOLT-4) [µM] | MIC (Aspergillus fumigatus) | IC50 (PC-3) [µM] | MIC (Candida albicans) | other results
1 | CC[C@H]1OC(=O)[C@H](C)[C@@H](O[C@H]2C[C@@](C)(OC)[C@@H](O)[C@H](C)O2)[C@H](C)[C@@H](O[C@@H]2O[C@H](C)C[C@H](N(C)C)[C@H]2O)[C@](C)(O)C[C@@H](C)C(=O)[C@H](C)[C@@H](O)[C@]1(C)O [ERYTHROMYCIN] | 64 (≈ 87.2 µM) | 64 (≈ 87.2 µM) | 0.5 (≈ 0.681 µM) | 1 (≈ 1.36 µM) | 64 (≈ 87.2 µM) | 64 (≈ 87.2 µM) | – | – | – | – | – | –
2 | CCCCc1ccc(O)c(-c2cc(CCCC)cc(I)c2O)c1 | > 256 | > 256 | > 256 | > 256 | > 256 | > 256 | 50 | 66 | inactive | 60 | inactive | –
3 | C=CCc1cc(O)c(O)c(-c2cc(CC=C)cc(OC)c2O)c1 | 16 (≈ 51.2 µM) | 128 (≈ 410 µM) | 16 (≈ 51.2 µM) | 16 (≈ 51.2 µM) | 32 (≈ 102 µM) | 64 (≈ 205 µM) | > 100 | > 100 | inactive | > 100 | inactive | –
4 | C=CCc1cc(OC)c(O)c(-c2cc(CC=C)cc(OC)c2O)c1 | > 256 | > 256 | > 256 | > 256 | > 256 | > 256 | > 100 | > 100 | 32 µg/mL (≈ 98 µM) | > 100 | 64 µg/mL (≈ 196 µM) | –
5 | CCCc1ccc(O)c(-c2cc(CCC)cc(Cl)c2O)c1 | > 256 | > 256 | > 256 | > 256 | > 256 | > 256 | 85 | > 100 | inactive | > 100 | inactive | –
6 | CCCCc1cc(Cl)c(O)c(-c2cc(CCCC)cc(Cl)c2O)c1 | 8 (≈ 21.8 µM) | 16 (≈ 43.6 µM) | 8 (≈ 21.8 µM) | 8 (≈ 21.8 µM) | 8 (≈ 21.8 µM) | 8 (≈ 21.8 µM) | 90 | > 100 | inactive | > 100 | inactive | –
7 | CCCCc1ccc(O)c(-c2cc(CCCC)cc(Cl)c2O)c1 | > 256 | > 256 | > 256 | > 256 | > 256 | > 256 | > 100 | > 100 | inactive | > 100 | inactive | –
8 | CCCc1cc(Br)c(O)c(-c2cc(CCC)cc(Br)c2O)c1 | 4 (≈ 9.34 µM) | 8 (≈ 18.7 µM) | 4 (≈ 9.34 µM) | 4 (≈ 9.34 µM) | 4 (≈ 9.34 µM) | 4 (≈ 9.34 µM) | 30 | 55 | inactive | 95 | inactive | –
9 | CCCc1cc(Cl)c(O)c(-c2cc(CCC)cc(Cl)c2O)c1 | 4 (≈ 11.8 µM) | 8 (≈ 23.6 µM) | 4 (≈ 11.8 µM) | 4 (≈ 11.8 µM) | 8 (≈ 23.6 µM) | 4 (≈ 11.8 µM) | > 100 | > 100 | inactive | > 100 | inactive | –
10 | CCCCc1ccc(O)c(-c2cc(CCCC)cc(Br)c2O)c1 | 1 (≈ 2.65 µM) | 2 (≈ 5.3 µM) | 2 (≈ 5.3 µM) | 2 (≈ 5.3 µM) | 1 (≈ 2.65 µM) | 1 (≈ 2.65 µM) | 25 | 35 | inactive | 74 | inactive | –
11 | CCCc1ccc(O)c(-c2cc(CCC)cc(Br)c2O)c1 | 16 (≈ 45.8 µM) | 32 (≈ 91.6 µM) | 8 (≈ 22.9 µM) | 8 (≈ 22.9 µM) | 16 (≈ 45.8 µM) | 16 (≈ 45.8 µM) | > 100 | > 100 | inactive | > 100 | inactive | –
12 | C=CCc1cc(O)c(O)c(-c2cc(CC=C)cc(O)c2O)c1 | 16 (≈ 53.6 µM) | 32 (≈ 107 µM) | 8 (≈ 26.8 µM) | 8 (≈ 26.8 µM) | 16 (≈ 53.6 µM) | 16 (≈ 53.6 µM) | > 100 | > 100 | 64 µg/mL (≈ 215 µM) | > 100 | 128 µg/mL (≈ 429 µM) | –
13 | CCCc1cc(I)c(O)c(-c2cc(CCC)cc(I)c2O)c1 | 64 (≈ 123 µM) | 64 (≈ 123 µM) | 64 (≈ 123 µM) | 64 (≈ 123 µM) | 64 (≈ 123 µM) | 64 (≈ 123 µM) | 7 | 18 | inactive | 7 | inactive | –
14 | CCCc1ccc(O)c(-c2cc(CCC)cc(I)c2O)c1 | > 256 | > 256 | > 256 | > 256 | > 256 | > 256 | 45 | 60 | inactive | 63 | inactive | –
15 | CCCCc1cc(Br)c(O)c(-c2cc(CCCC)cc(Br)c2O)c1 | 8 (≈ 17.5 µM) | 16 (≈ 35.1 µM) | 8 (≈ 17.5 µM) | 8 (≈ 17.5 µM) | 8 (≈ 17.5 µM) | 8 (≈ 17.5 µM) | > 100 | > 100 | inactive | > 100 | inactive | –
16 | O=C(O)c1cn(C2CC2)c2cc(N3CCNCC3)c(F)cc2c1=O [CIPROFLOXACIN] | 8 (≈ 24.1 µM) | 64 (≈ 193 µM) | 0.25 (≈ 0.754 µM) | 0.5 (≈ 1.51 µM) | 32 (≈ 96.6 µM) | 8 (≈ 24.1 µM) | – | – | – | – | – | –
17 | O=c1[nH]cc(F)c(=O)[nH]1 [FLUOROURACIL] | – | – | – | – | – | – | 266 | 3.2 | – | 2.1 | – | –
18 | C=CCc1ccc(O)c(-c2cc(CC=C)ccc2O)c1 [MAGNOLOL] | 32 (≈ 120 µM) | 32 (≈ 120 µM) | 16 (≈ 60.1 µM) | 32 (≈ 120 µM) | 32 (≈ 120 µM) | 32 (≈ 120 µM) | 48 | 58 | – | 62 | – | –
19 | CCCCc1cc(I)c(O)c(-c2cc(CCCC)cc(I)c2O)c1 | 4 (≈ 7.27 µM) | 8 (≈ 14.5 µM) | 4 (≈ 7.27 µM) | 4 (≈ 7.27 µM) | 4 (≈ 7.27 µM) | 4 (≈ 7.27 µM) | 2 | 10 | inactive | 2 | inactive | Activity (HL-60 [8]): 67%; Activity (HL-60 [9]): 21%; Activity (HL-60 [10]): Dose-dependent effect; Activity (HL-60 [11]): 44%; Activity (HL-60 [12]): 78%; Activity (HL-60 [13]): Active; Activity (HL-60 [14]): 52%; Activity (HL-60 [15]): 12%; Activity (HL-60 [16]): 14%; Activity (HL-60 [17]): 33%
